Compounds with a hit are over-represented: about 2.2% of the library has one in this group of screens.
FLuc act counter – FLuc activators, initial screening, artefact control for FLuc-dependent activation tests, biochemical, ATPlite luminescence; Luciferin 4-monooxygenase (Photinus pyralis), P08659; ATPlite luciferase biochemical, 10 min; 0 = ATP-free wells, 1 = DMSO control; activation factor at 10 µM; 200,000 tested, under 10 active;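 active means luciferase activation factor, scaled between plate controls, of at least 2 with compound at 10 µM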
Target sequence (P08659 whole entry, looked up): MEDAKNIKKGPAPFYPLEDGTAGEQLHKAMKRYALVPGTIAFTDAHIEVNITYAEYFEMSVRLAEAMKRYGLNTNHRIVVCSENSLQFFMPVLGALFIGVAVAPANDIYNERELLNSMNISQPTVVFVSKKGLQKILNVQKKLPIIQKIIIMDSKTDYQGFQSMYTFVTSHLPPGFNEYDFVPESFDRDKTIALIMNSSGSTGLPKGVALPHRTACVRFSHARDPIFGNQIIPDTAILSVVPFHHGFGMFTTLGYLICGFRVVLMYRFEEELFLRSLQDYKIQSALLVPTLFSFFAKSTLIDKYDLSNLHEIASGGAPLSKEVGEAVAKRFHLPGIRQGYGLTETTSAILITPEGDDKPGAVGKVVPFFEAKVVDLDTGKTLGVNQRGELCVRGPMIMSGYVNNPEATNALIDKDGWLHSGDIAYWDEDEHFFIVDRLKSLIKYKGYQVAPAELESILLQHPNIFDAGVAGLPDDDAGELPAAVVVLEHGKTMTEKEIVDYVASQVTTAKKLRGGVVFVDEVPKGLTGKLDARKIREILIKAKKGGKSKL
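Material: luciferase plus luciferin reagent, cell-free. Medium: PBS buffer for ATP. Also added: ATP substrate, dispensed from a 10.24 µM working solution in PBS. Doses: test compounds dosed from 2 mM stocks in 100% DMSO. Incubation: 10 min post-reagent at room temperature. Technique: light output (luminescence). Read-out basis: luminescence gain marking luciferase activators.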
TRAIL sens C8 – viability loss with TRAIL in NB7+C8 cells, primary screen, TRAIL sensitizer project, cell-based, ATPlite luminescence | 360,000 compounds, 1% hits | inhibition (viability loss, TRAIL sensitization), % at 10 µM;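 active means compounds causing at least 50% loss of cell viability in the single-dose screen, relative to plate controls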
PPC-1+TRAIL kill – compounds killing PPC-1 cancer cells with TRAIL present, primary screen, TRAIL potentiator project, ATPLite luminescence, uHTS | PPC-1 cells + TRAIL, ATPLite viability luminescence | cell killing (% activity), % at 4 µM or 5 µM | 220,000 compounds, 0.41% hits;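 active means cell killing above 50% in the first pass at 4 µM, then a duplicate retest at 5 µM averaging 50% or more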;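 further: plate controls were cells with TRAIL plus DMSO for no effect and medium-only wells lacking cells for full effect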
FLuc inhib CS – firefly luciferase enzyme inhibitors, primary screen, artefact control for luciferase-based inhibitor screens, biochemical, luminescence, ATPLite; inhibition, % at 10 µM; 10 min; 200,000 compounds, 1.5% hits; AID 1006, 2008;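 active means inhibition above about 50% when tested at 10 µM, limit read from the data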
APP 5'UTR act – activators of APP 5'UTR luciferase reporter, primary screen, SH-SY5Y cells. SH-SY5Y APP 5'UTR luciferase reporter, luminescence; zero percent = DMSO vehicle wells. activation, % at 2 µM. 190,000 compounds, 1% hits;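 active means activation above a set limit, based on mean plus 3 SD of controls, cut at about 140% in these data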
NF-kB expr up – activators of NF-kB expression in neurons, primary screen, cell-based, HTS; human neuronal cells, NF-kB reporter expression; active compounds read high; fold change at 12.5 µM; 190,000 compounds, 1.6% hits; AID 1239, 2008; in the data active means fold change above about 3.3
Starred values were filed as active, the others as inactive; . = no result given.

SMILES | FLuc act counter | TRAIL sens C8 | PPC-1+TRAIL kill | FLuc inhib CS | APP 5'UTR act | NF-kB expr up
CCOc1cccc(-c2cc(NCCc3ccccn3)n3nccc3n2)c1 | . | -24 | . | . | . | .
CCOc1ccc(-n2c(SCC(=O)N3CCc4ccccc43)nnc2-c2c[nH]c3ccccc23)cc1 | 1 | 5 | 6 | -3 | -11 | 1.1
COc1cccc2cc(-c3ccccc3)c(=O)oc12 | 0.4 | 29 | 25 | 60* | 152* | 4.7*
COc1ccccc1C(=O)O/N=C(\N)c1ccccc1Cl | 1 | 8 | 12 | -1 | 49 | 2.7
O=C(Nc1nnc(SCC(=O)N2CCCc3ccccc32)s1)c1ccccc1 | 0.1 | 75* | 75* | 92* | 12 | 1.5
CN(C)CCCNc1c2c(nc3ccccc13)CCC2 | . | -6 | . | . | . | .
CCOc1ccccc1NC(=O)Cn1nnc(C(=O)NCc2ccco2)c1N | 1 | 8 | 13 | -4 | -96 | 3.7*
O=C1c2ccccc2C(=O)C1c1ccc(O)cc1 | 0.6 | 5 | 7 | 35 | 48 | 3.8*
COc1ccc(OCCN2CCC(C(=O)NC(c3ccc(F)cc3)c3ncccc3C)CC2)cc1 (stereo not given) | . | -12 | . | . | . | .
Cc1ccc(C(=O)N2CCN(c3ncnc4c(-c5ccccc5)nsc34)CC2)cc1 | 1.1 | . | -5 | -10 | 0 | 0.98
CC(C)CC(N)c1csc(NC(=O)c2cc(C(C)(C)C)nn2Cc2ccccc2)n1 (stereo not given) | . | 84* | . | . | . | .
Cc1ccn(-c2ccc(NC(=O)c3cccs3)cc2)n1 | . | 55* | . | . | . | .
Clc1ccc2nc(N3CCN(c4ccccc4)CC3)sc2c1 | 0.8 | 15 | 6 | 21 | 27 | 3.5*
COc1ccc(CCNC(=O)Nc2nc(C(N)COCc3ccccc3)cs2)cc1OC (stereo not given) | . | -9 | . | . | . | .
O=C(NN=Cc1c(O)ccc2ccccc12)c1ccc2c(c1)OCO2 | . | 34 | . | . | . | .
Cc1ccc(N=C/C(C(=O)C(F)(F)F)=C(\O)c2ccco2)cc1Cl | 0.6 | 30 | 41 | 41 | 136* | 6.1*
COc1ccc(-c2nn(-c3ccccc3)cc2/C=N/N2C(=O)CSC2=S)cc1 | 1.1 | 69* | -12 | -6 | 25 | 3.1
S=c1[nH]nc(Nc2ccc(Cl)cc2)s1 | . | 2 | -2 | . | . | .
Cc1cccc(/C(N)=N/OC(=O)c2ccc(Br)o2)c1 | 0.3 | 1 | -4 | 67* | 50 | 2.9
CN(Cc1ccccc1)c1ncnc2c1cnn2-c1ccccc1 | 0.8 | 28 | 13 | 24 | 124 | 4.7*
Oc1ccc2ccccc2c1N=Nc1ccc(F)cc1 | . | 19 | 5 | . | . | .
COc1cccc(N=Nc2ccc3ccccc3c2O)c1 | . | 57* | . | . | . | .
COc1ccc(CCC(=O)Nc2c(-c3ccc(N(C)C)cc3)[nH][nH]c2=O)cc1 | . | -11 | . | . | . | .
CSCCC(C(=O)NCc1ccccc1)n1c(C2CCN(C(C)=O)CC2)nc2ccccc21 (stereo not given) | . | 0 | . | . | . | .
O=C(CCN1C(=O)c2ccccc2C1=O)Nc1nc2ccccc2s1 | 1 | 3 | 16 | 3 | . | 1.6
SMILES | FLuc act counter | TRAIL sens C8 | PPC-1+TRAIL kill | FLuc inhib CS | APP 5'UTR act | NF-kB expr up
Clc1ccc(CN=C2Nc3ccccc3CS2)cc1 | 0.8 | 6 | 2 | 24 | 115 | 4.8*
COc1ccc(NC(=O)c2nc(S(=O)(=O)Cc3cccc(C)c3)ncc2Cl)c(OC)c1 | . | 52* | . | . | . | .
CNc1cc(-c2ccc(CC#N)cc2)ncn1 | . | 15 | . | . | . | .
Cc1ccc(N=Cc2sc(O)c3ccccc23)cc1 | 1 | -6 | 30 | -3 | 193* | 13*
COc1ccc(N2CCN(C(=S)NCCc3ccccc3)CC2)cc1 | . | -11 | . | . | -13 | .
CC(C)(C)Nc1ncnc2c1cnn2-c1ccccc1 | 0.3 | 60* | 27 | 66* | . | .
N/C(=N\OC(=O)/C=C/c1ccccc1Cl)c1ccccn1 | 0.3 | 31 | 28 | 74* | 124 | 4.1*
Cc1ccccc1-c1cc2nc(NCc3ccc4occc4c3)n(C)c(=O)c2s1 | . | 9 | . | . | . | .
C=Cc1ncc(OC)c2c1[nH]c1ccccc12 | . | 66* | . | . | . | .
Cn1cc(Cl)c(C(=O)N/N=C/c2ccc3c4c(cccc24)CC3)n1 | . | 67* | . | . | . | .
CCOC(=O)CSc1ncnc2c1cnn2-c1ccccc1 | 0.8 | -8 | 18 | 16 | -11 | 1.2
